From ChEMBL document CHEMBL1143221, “Two-carbon-elongated HIV-1 protease inhibitors with a tertiary-alcohol-containing transition-state mimic” (J Med Chem, 2008)

Key:
[1] = target: Protease (Human immunodeficiency virus 1, UniProt Q9YQ12); assay: Inhibition of HIV1 protease expressed in Escherichia coli
[2] = system: Human immunodeficiency virus 1; assay: Antiviral activity against HIV1 in MT4 cells by XTT assay; assay type: functional, organism-based; settings: Human immunodeficiency virus 1, MT4
[3] = Cytotoxicity against human MT4 cells; assay type: cell-based
[4] = Permeability from apical to basolateral side of human Caco-2 cell membrane; assay type: ADME, cell-based
[5] = Metabolic stability in human liver microsomes after 30 mins; assay type: ADME, Microsome; settings: read-out: Stability
Method in brief: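 Test compound incubated with human liver microsomes for 30 min at 37 °C. Read-out is percent parent compound remaining.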

Chain of Protease (Q9YQ12 whole entry): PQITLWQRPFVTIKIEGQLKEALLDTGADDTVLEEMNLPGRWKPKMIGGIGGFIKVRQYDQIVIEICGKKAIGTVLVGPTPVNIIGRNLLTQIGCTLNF

| SMILES | Ki [1] | EC50 [2] | CC50 [3] | Papp A→B [4] | remaining at 0.5 h [5] |
| --- | --- | --- | --- | --- | --- |
| COC(=O)N[C@H](C(=O)N[C@@H](Cc1ccccc1)[C@@H](O)CN(Cc1ccc(-c2ccccn2)cc1)NC(=O)[C@@H](NC(=O)OC)C(C)(C)C)C(C)(C)C [ATAZANAVIR] | 2.7 nM | 3.9 nM | – | – | – |
| COC(=O)N[C@H](C(=O)NN(CCC[C@@](O)(Cc1ccccc1)C(=O)N[C@H]1c2ccccc2C[C@H]1O)Cc1ccc(-c2ccccc2)cc1)C(C)(C)C | 7.3 nM | 780 nM | 7500 nM | > 20 ×10⁻⁶ cm/s | – |
| COC(=O)N[C@H](C(=O)NN(CCC[C@@](O)(Cc1ccccc1)C(=O)N[C@H]1c2ccccc2C[C@H]1O)Cc1ccc(OCc2cnc(Cl)s2)cc1)C(C)(C)C | – | 600 nM | > 10000 nM | – | – |
| COC(=O)N[C@H](C(=O)NN(CCC[C@](Cc1ccccc1)(O[Si](C)(C)C(C)(C)C)C(=O)N[C@H]1c2ccccc2C[C@H]1O[Si](C)(C)C(C)(C)C)Cc1ccc(Br)cc1)C(C)(C)C | 980 nM | > 10000 nM | > 10000 nM | – | – |
| COC(=O)N[C@H](C(=O)NN(CCC[C@](Cc1ccccc1)(O[Si](C)(C)C(C)(C)C)C(=O)N[C@H]1c2ccccc2C[C@H]1O)Cc1ccc(Br)cc1)C(C)(C)C | 190 nM | > 10000 nM | 5800 nM | – | – |
| COC(=O)N[C@H](C(=O)NN(CCC[C@@](O)(Cc1ccccc1)C(=O)N[C@H]1c2ccccc2C[C@H]1O)Cc1ccc(F)cc1)C(C)(C)C | 6.7 nM | 980 nM | > 10000 nM | – | – |
| COC(=O)N[C@H](C(=O)NN(CCC[C@@](O)(Cc1ccccc1)C(=O)N[C@H]1c2ccccc2C[C@H]1O)Cc1ccc(C#N)cc1)C(C)(C)C | 2.9 nM | 1200 nM | > 10000 nM | – | – |
| COC(=O)N[C@H](C(=O)NN(CCC[C@@](O)(Cc1ccccc1)C(=O)N[C@H]1c2ccccc2C[C@H]1O)Cc1ccc(-c2cccnc2)cc1)C(C)(C)C | 3.6 nM | 190 nM | > 10000 nM | < 20 ×10⁻⁶ cm/s | 94% |
| COC(=O)N[C@H](C(=O)NN(CCC[C@@](O)(Cc1ccccc1)C(=O)N[C@H]1c2ccccc2C[C@H]1O)Cc1ccc(Cl)cc1)C(C)(C)C | 3.4 nM | 910 nM | > 10000 nM | – | – |
| COC(=O)N[C@H](C(=O)NN(CCC[C@@](O)(Cc1ccccc1)C(=O)N[C@H]1c2ccccc2C[C@H]1O)Cc1ccccc1)C(C)(C)C | 5.7 nM | 1200 nM | > 10000 nM | < 20 ×10⁻⁶ cm/s | – |
| COC(=O)N[C@H](C(=O)NN(CCC[C@@](O)(Cc1ccccc1)C(=O)N[C@H]1c2ccccc2C[C@H]1O)CC(C)C)C(C)(C)C | 6.8 nM | 1800 nM | > 10000 nM | – | – |
| COC(=O)N[C@H](C(=O)NN(CCC[C@@](O)(Cc1ccccc1)C(=O)N[C@H]1c2ccccc2C[C@H]1O)Cc1ccc(-c2ccncc2)cc1)C(C)(C)C | 2.8 nM | 170 nM | > 10000 nM | < 20 ×10⁻⁶ cm/s | 94% |
| COC(=O)N[C@H](C(=O)NN(Cc1ccc(Br)cc1)C[C@](O)(Cc1ccccc1)C(=O)N[C@H]1c2ccccc2C[C@H]1O)C(C)(C)C | – | 1100 nM | – | – | – |
| COC(=O)N[C@H](C(=O)NN(CCC[C@@](O)(Cc1ccccc1)C(=O)N[C@H]1c2ccccc2C[C@H]1O)Cc1ccc(-c2noc(C)n2)cc1)C(C)(C)C | 3.6 nM | 190 nM | > 10000 nM | – | – |
| COC(=O)N[C@H](C(=O)NN(CCC[C@@](O)(Cc1ccccc1)C(=O)N[C@H]1c2ccccc2C[C@H]1O)Cc1ccc(-c2ccsc2)cc1)C(C)(C)C | 10 nM | 560 nM | > 10000 nM | – | – |
| COC(=O)N[C@H](C(=O)NN(CCC[C@@](O)(Cc1ccccc1)C(=O)N[C@H]1c2ccccc2C[C@H]1O)Cc1ccc(Br)cc1)C(C)(C)C | – | 850 nM | > 10000 nM | > 20 ×10⁻⁶ cm/s | – |

| SMILES | Ki [1] | EC50 [2] | CC50 [3] | Papp A→B [4] | remaining at 0.5 h [5] |
| --- | --- | --- | --- | --- | --- |
| COC(=O)N[C@H](C(=O)NN(CCC[C@](O)(Cc1ccccc1)C(=O)N[C@H]1c2ccccc2C[C@H]1O)Cc1ccc(Br)cc1)C(C)(C)C | 420 nM | > 10000 nM | > 10000 nM | > 20 ×10⁻⁶ cm/s | – |
| COC(=O)N[C@H](C(=O)NN(CCC[C@@](O)(Cc1ccccc1)C(=O)N[C@H]1c2ccccc2C[C@H]1O)Cc1ccc(-c2nc(C(C)(C)C)cs2)cc1)C(C)(C)C | 24 nM | 1000 nM | > 10000 nM | – | – |
| COC(=O)N[C@H](C(=O)NN(CCC[C@@](O)(Cc1ccccc1)C(=O)N[C@H]1c2ccccc2C[C@H]1O)Cc1ccc(-c2ccccn2)cc1)C(C)(C)C | 2.8 nM | 470 nM | > 10000 nM | – | – |
| COC(=O)N[C@H](C(=O)NN(CCC[C@@](O)(Cc1ccccc1)C(=O)N[C@H]1c2ccccc2C[C@H]1O)Cc1ccc(CN2CCOCC2)cc1)C(C)(C)C | 11 nM | 880 nM | > 10000 nM | – | – |
| CC(C)(C)NC(=O)[C@@H]1CN(Cc2cccnc2)CCN1C[C@@H](O)C[C@@H](Cc1ccccc1)C(=O)N[C@H]1c2ccccc2C[C@H]1O | – | 41 nM | – | – | – |
| COC(=O)N[C@H](C(=O)NN(CCC[C@@](O)(Cc1ccccc1)C(=O)N[C@H]1c2ccccc2C[C@H]1O)Cc1ccc(N(C)C)cc1)C(C)(C)C | 4.9 nM | 980 nM | > 10000 nM | – | – |
| COC(=O)N[C@H](C(=O)NN(CCC[C@@](O)(Cc1ccccc1)C(=O)N[C@H]1c2ccccc2C[C@H]1O)Cc1ccc(I)cc1)C(C)(C)C | 4.5 nM | 820 nM | > 10000 nM | – | – |
| COC(=O)N[C@H](C(=O)NN(CCC[C@@](O)(Cc1ccccc1)C(=O)N[C@H]1c2ccccc2C[C@H]1O)Cc1ccc(-c2cn3ccsc3n2)cc1)C(C)(C)C | 2.3 nM | 480 nM | > 10000 nM | – | – |
| COC(=O)N[C@H](C(=O)NN(Cc1ccc(-c2cccnc2)cc1)C[C@](O)(Cc1ccccc1)C(=O)N[C@H]1c2ccccc2C[C@H]1O)C(C)(C)C | – | 180 nM | > 10000 nM | – | – |
| COC(=O)N[C@H](C(=O)NN(Cc1ccc(Br)cc1)C(=O)CC[C@@](O)(Cc1ccccc1)C(=O)N[C@H]1c2ccccc2C[C@H]1O)C(C)(C)C | – | > 10000 nM | > 10000 nM | – | – |
| COC(=O)N[C@H](C(=O)NN(CCC[C@@](O)(Cc1ccccc1)C(=O)N[C@H]1c2ccccc2C[C@H]1O)Cc1ccc(-c2nccs2)cc1)C(C)(C)C | 2.3 nM | 210 nM | > 10000 nM | > 20 ×10⁻⁶ cm/s | – |
| COC(=O)N[C@H](C(=O)NN(CCC[C@@](O)(Cc1ccccc1)C(=O)N[C@H]1c2ccccc2C[C@H]1O)Cc1ccc(-n2ccnc2)cc1)C(C)(C)C | 3.3 nM | 170 nM | > 10000 nM | – | – |
| COC(=O)N[C@H](C(=O)NN(CCC[C@@](O)(Cc1ccccc1)C(=O)N[C@H]1c2ccccc2C[C@H]1O)Cc1ccc(-c2cncnc2)cc1)C(C)(C)C | 2.4 nM | 220 nM | > 10000 nM | – | – |
| COC(=O)N[C@H](C(=O)NN(CCC[C@@](O)(Cc1ccccc1)C(=O)N[C@H]1c2ccccc2C[C@H]1O)Cc1ccc(-c2csc(C)n2)cc1)C(C)(C)C | 3.5 nM | 510 nM | > 10000 nM | – | – |
| COC(=O)N[C@H](C(=O)NN(CCC[C@@](O)(Cc1ccccc1)C(=O)N[C@H]1c2ccccc2C[C@H]1O)Cc1ccc(N2CCOCC2)cc1)C(C)(C)C | 3.6 nM | 500 nM | > 10000 nM | – | – |
